≈ marks a conversion by molar mass, not a printed value. Calls of active or inactive are those of the source. The rule behind the calls is not given here.
Assays:
[1] = test system: Enterococcus faecalis; assay: Antibacterial activity against Enterococcus faecalis after 24 hrs by broth microdilution method; type: functional
Procedure, shortened: (§1)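 2-fold serial dilutions of test agent in LB broth, DMSO under 5% final. Inoculum about 5 × 10^5 CFU/mL, confirmed by LB agar plating. Incubated 24 h at 35 °C in ambient air. MIC is the lowest concentration with no visible growth. Three repeats; oxacillin, vancomycin and chloramphenicol as positive controls.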

[2] = test system: Enterococcus faecalis; assay: Antibacterial activity against Enterococcus faecalis after 48 hrs by broth microdilution method; type: functional
[3] = test system: Enterococcus faecium; assay: Antibacterial activity against vancomycin-resistant Enterococcus faecium F935 expressing VanA after 24 hrs by broth microdilution method; type: functional; conditions: F935, 24 h; procedure, shortened: as §1
[4] = test system: Enterococcus faecium; assay: Antibacterial activity against vancomycin-resistant Enterococcus faecium F935 expressing VanA after 48 hrs by broth microdilution method; type: functional; conditions: F935, 48 h
[5] = test system: Enterococcus faecalis; assay: Antibacterial activity against vancomycin-resistant Enterococcus faecalis CKU-17 expressing VanB after 24 hrs by broth microdilution method; type: functional; conditions: CKU-17, 24 h; procedure, shortened: as §1
[6] = test system: Enterococcus faecalis; assay: Antibacterial activity against vancomycin-resistant Enterococcus faecalis CKU-17 expressing VanB after 48 hrs by broth microdilution method; type: functional; conditions: CKU-17, 48 h
[7] = test system: Escherichia coli; assay: Antibacterial activity against Escherichia coli up to 100 ug/mL after 24 hrs by broth microdilution method; type: functional, organism-based
Procedure, shortened: (§2)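 Broth microdilution with 2-fold serial dilutions in LB broth, compounds from DMSO stocks (DMSO below 5% final), inoculum about 5 × 10^5 CFU/mL. Incubated 24 h at 35 °C in ambient air. MIC is the lowest concentration with no visible growth. Experiments repeated three times.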

[8] = test system: Pseudomonas aeruginosa; assay: Antibacterial activity against Pseudomonas aeruginosa up to 100 ug/mL after 24 hrs by broth microdilution method; type: functional, organism-based; procedure, shortened: as §2
[9] = test system: Staphylococcus aureus; assay: Ratio of MBC to MIC for Staphylococcus aureus; type: functional
[10] = test system: Enterococcus faecalis; assay: Ratio of MBC to MIC for Enterococcus faecalis; type: functional
[11] = test system: Enterococcus faecium; assay: Ratio of MBC to MIC for vancomycin-resistant Enterococcus faecium F935 expressing VanA; type: functional
[12] = test system: Staphylococcus aureus; assay: Antibacterial activity against methicillin-resistant Staphylococcus aureus 8-8S assessed as reduction of bacterial count at MIC within 2 hrs by time kill assay; type: functional, organism-based
Procedure, shortened: (§3)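 Time-kill in Mueller-Hinton broth with multiples of the broth microdilution MIC. Starting inoculum about 5 × 10^5 CFU/mL, incubated at 35 °C. Samples taken at 0, 2, 4, 6 and 24 h, dilution-plated on LB agar, and counted after 24 h. Detection limit 100 CFU/mL; bactericidal means 3 log or greater reduction.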

[13] = test system: Staphylococcus aureus; assay: Antibacterial activity against methicillin-resistant Staphylococcus aureus 8-8S assessed as reduction of bacterial count at 0.5 MIC within 2 hrs by time kill assay; type: functional; design: scale not given: the % may be the effect or the level left; procedure, shortened: as §3
[14] = test system: Enterococcus faecalis; assay: Antibacterial activity against vancomycin-resistant Enterococcus faecalis CKU-17 expressing VanB assessed as reduction of bacterial count by time kill assay; type: functional, organism-based
Procedure, shortened: (§4)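 Time-kill in LB broth with multiples of the broth microdilution MIC (1/2 to 8× MIC). Starting inoculum about 5 × 10^5 CFU/mL, incubated at 35 °C. Samples taken at 0, 2, 4, 6 and 24 h, dilution-plated on LB agar, and counted after 24 h. Detection limit 100 CFU/mL.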

[15] = test system: Enterococcus faecium; assay: Antibacterial activity against vancomycin-resistant Enterococcus faecium F935 expressing VanA assessed as reduction of bacterial count by time kill assay; type: functional, organism-based; procedure, shortened: as §4
[16] = test system: HepG2; assay: Cytotoxicity against human HepG2 cells after 48 hrs by MTT assay; type: functional; conditions: HepG2, 48 h, read-out: CD50 (the source's name)
Procedure, shortened: (§5)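 Cells seeded at 5 × 10^3 per well, grown 24 h, then given 2-fold dilutions of sample for 48 h. Medium replaced with serum-free medium, MTT added (5 mg/mL stock) for 2 h at 37 °C, formazan dissolved in DMSO, OD read at 550 nm. CD50 is the concentration giving 50% reduction in net cell increase. Quadruplicate, repeated at least twice.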

[17] = test system: HeLa; assay: Cytotoxicity against human HeLa cells after 48 hrs by MTT assay; type: functional; conditions: read-out: CD50 (the source's name); procedure, shortened: as §5
[18] = test system: OVCAR-3; assay: Cytotoxicity against human OVCAR-3 cells after 48 hrs by MTT assay; type: functional; conditions: OVCAR-3, 48 h, read-out: CD50 (the source's name); procedure, shortened: as §5
[19] = test system: Staphylococcus aureus; assay: Antibacterial activity against Staphylococcus aureus after 24 hrs by broth microdilution method; type: functional
Procedure, shortened: as §1, with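 “in […]” for “in LB”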

[20] = test system: Staphylococcus aureus; assay: Antibacterial activity against Staphylococcus aureus after 48 hrs by broth microdilution method; type: functional
[21] = test system: Staphylococcus aureus; assay: Antibacterial activity against methicillin-resistant Staphylococcus aureus 8-8S after 24 hrs by broth microdilution method; type: functional
Procedure, shortened: as §1, with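 “in […]” for “in LB”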

[22] = test system: Staphylococcus aureus; assay: Antibacterial activity against methicillin-resistant Staphylococcus aureus 8-8S after 48 hrs by broth microdilution method; type: functional
[23] = test system: Enterococcus faecalis; assay: Antibacterial activity against vancomycin-resistant Enterococcus faecalis CKU-17 expressing VanB assessed as reduction of bacterial count at >=2 times MIC within 4 hrs by time kill assay; type: functional, organism-based; procedure, shortened: as §4
[24] = test system: Enterococcus faecium; assay: Antibacterial activity against vancomycin-resistant Enterococcus faecium F935 expressing VanA assessed as reduction of bacterial count at >=2 times MIC concentration within 4 hrs by time kill assay; type: functional, organism-based; procedure, shortened: as §4
[25] = test system: Enterococcus faecalis; assay: Antibacterial activity against vancomycin-resistant Enterococcus faecalis CKU-17 expressing VanB assessed as reduction of bacterial count at MIC up to 6 hrs by time kill assay; type: functional, organism-based; procedure, shortened: as §4
[26] = test system: Enterococcus faecium; assay: Antibacterial activity against vancomycin-resistant Enterococcus faecium F935 expressing VanA assessed as reduction of bacterial count at MIC up to 6 hrs by time kill assay; type: functional, organism-based; procedure, shortened: as §4
[27] = test system: Staphylococcus aureus; assay: Ratio of MBC to MIC for methicillin-resistant Staphylococcus aureus 8-8S; type: functional
[28] = test system: Enterococcus faecalis; assay: Ratio of MBC to MIC for vancomycin-resistant Enterococcus faecalis CKU-17 expressing VanB; type: functional

CC(=O)O[C@@H](CC=C(C)C)C1=CC(=O)c2c(O)ccc(O)c2C1=O [ACETYLALKANNIN]
MIC [1]: 3.13 µg/mL (≈ 9.48 µM) | MBC [2]: 3.13 µg/mL (≈ 9.48 µM) | MIC [3]: 6.25 µg/mL (≈ 18.9 µM) | MBC [4]: 6.25 µg/mL (≈ 18.9 µM) | MIC [5]: 6.25 µg/mL (≈ 18.9 µM) | MBC [6]: 6.25 µg/mL (≈ 18.9 µM) | Activity [7]: inactive | Activity [8]: inactive | Ratio [9]: <=2 | Ratio [10]: <=2 | Ratio [11]: <=2 | Activity [12]: Active | Activity [13]: >=99.9% | Activity [14]: Dose-dependent effect | Activity [15]: Dose-dependent effect | CC50 [16]: 2 µg/mL (≈ 6.05 µM) | CC50 [17]: 1.5 µg/mL (≈ 4.54 µM) | CC50 [18]: 1.5 µg/mL (≈ 4.54 µM) | MIC [19]: 1.56 µg/mL (≈ 4.72 µM) | MBC [20]: 1.56 µg/mL (≈ 4.72 µM) | MIC [21]: 1.56 µg/mL (≈ 4.72 µM) | MBC [22]: 1.56 µg/mL (≈ 4.72 µM)

CC(C)=CC[C@H](OC(=O)CC(C)C)C1=CC(=O)c2c(O)ccc(O)c2C1=O [ISOVALERYL ALKANNIN]
MIC [1]: 3.13 µg/mL (≈ 8.4 µM) | MBC [2]: 3.13 µg/mL (≈ 8.4 µM) | MIC [3]: 3.13 µg/mL (≈ 8.4 µM) | MBC [4]: 3.13 µg/mL (≈ 8.4 µM) | MIC [5]: 3.13 µg/mL (≈ 8.4 µM) | MBC [6]: 3.13 µg/mL (≈ 8.4 µM) | Activity [7]: inactive | Activity [8]: inactive | Ratio [9]: <=2 | Ratio [10]: <=2 | Ratio [11]: <=2 | Activity [23]: Active | Activity [24]: Active | Activity [25]: Active | Activity [26]: Active | CC50 [16]: 2.2 µg/mL (≈ 5.91 µM) | CC50 [17]: 1.7 µg/mL (≈ 4.56 µM) | CC50 [18]: 0.9 µg/mL (≈ 2.42 µM) | MIC [19]: 1.56 µg/mL (≈ 4.19 µM) | MBC [20]: 1.56 µg/mL (≈ 4.19 µM) | MIC [21]: 3.13 µg/mL (≈ 8.4 µM) | MBC [22]: 3.13 µg/mL (≈ 8.4 µM)

CC1=CC(=O)c2c(O)cccc2C1=O [PLUMBAGIN]
MIC [1]: 25 µg/mL (≈ 133 µM) | MBC [2]: 100 µg/mL (≈ 531 µM) | MIC [3]: 12.5 µg/mL (≈ 66.4 µM) | MBC [4]: 50 µg/mL (≈ 266 µM) | MIC [5]: 12.5 µg/mL (≈ 66.4 µM) | MBC [6]: 50 µg/mL (≈ 266 µM) | Ratio [9]: >=4 | Ratio [27]: >=4 | Ratio [10]: >=4 | Ratio [11]: >=4 | Ratio [28]: >=4 | MIC [19]: 3.13 µg/mL (≈ 16.6 µM) | MBC [20]: 25 µg/mL (≈ 133 µM) | MIC [21]: 3.13 µg/mL (≈ 16.6 µM) | MBC [22]: 25 µg/mL (≈ 133 µM)

From ChEMBL document CHEMBL1150162, “Antimicrobial activities of naphthazarins from Arnebia euchroma” (2002)
